pIC50, pKi: −log10 of the molar value.
Tests used:
D(3) dopamine receptor = D(3) dopamine receptor (Rattus norvegicus, UniProt P19020); test: Displacement of [3H]spiperone from rat recombinant dopamine D3 receptor expressed in Sf9 cells
D(2) dopamine receptor = D(2) dopamine receptor (Rattus norvegicus, UniProt P61169); test: Displacement of [3H]spiperone from dopamine D2 receptor in rat striatal membranes; assay type: cell membranes, Membrane
How it was run: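 Rat striatal membranes; [3H]spiperone 0.7 nM as radioligand; nonspecific binding defined with (+)-butaclamol. Ki values are means of two to four independent experiments, each with at least six concentrations in duplicate.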

[1] = target: T1, Adrenergic receptor alpha-1 (Rattus norvegicus, UniProt P15823+P23944+P43140); test: Displacement of [3H]-prazosin from adrenergic alpha-1 receptor in rat cerebral cortical membranes; assay type: cell membranes, Membrane
T1 sequence (P15823 whole entry): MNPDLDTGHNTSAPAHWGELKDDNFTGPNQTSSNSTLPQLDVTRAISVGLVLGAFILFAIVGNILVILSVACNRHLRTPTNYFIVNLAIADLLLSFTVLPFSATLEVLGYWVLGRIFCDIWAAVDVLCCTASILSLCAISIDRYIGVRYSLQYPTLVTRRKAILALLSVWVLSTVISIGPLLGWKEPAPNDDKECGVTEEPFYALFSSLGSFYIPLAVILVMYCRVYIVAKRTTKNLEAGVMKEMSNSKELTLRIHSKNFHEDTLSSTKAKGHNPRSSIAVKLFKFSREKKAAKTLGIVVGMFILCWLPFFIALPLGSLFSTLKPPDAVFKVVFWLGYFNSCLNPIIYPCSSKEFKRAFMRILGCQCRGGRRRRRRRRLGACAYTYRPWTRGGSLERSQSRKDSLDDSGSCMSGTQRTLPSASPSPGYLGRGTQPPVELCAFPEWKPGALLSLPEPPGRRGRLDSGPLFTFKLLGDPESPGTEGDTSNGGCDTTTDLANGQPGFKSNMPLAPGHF
T1 sequence (P23944 whole entry): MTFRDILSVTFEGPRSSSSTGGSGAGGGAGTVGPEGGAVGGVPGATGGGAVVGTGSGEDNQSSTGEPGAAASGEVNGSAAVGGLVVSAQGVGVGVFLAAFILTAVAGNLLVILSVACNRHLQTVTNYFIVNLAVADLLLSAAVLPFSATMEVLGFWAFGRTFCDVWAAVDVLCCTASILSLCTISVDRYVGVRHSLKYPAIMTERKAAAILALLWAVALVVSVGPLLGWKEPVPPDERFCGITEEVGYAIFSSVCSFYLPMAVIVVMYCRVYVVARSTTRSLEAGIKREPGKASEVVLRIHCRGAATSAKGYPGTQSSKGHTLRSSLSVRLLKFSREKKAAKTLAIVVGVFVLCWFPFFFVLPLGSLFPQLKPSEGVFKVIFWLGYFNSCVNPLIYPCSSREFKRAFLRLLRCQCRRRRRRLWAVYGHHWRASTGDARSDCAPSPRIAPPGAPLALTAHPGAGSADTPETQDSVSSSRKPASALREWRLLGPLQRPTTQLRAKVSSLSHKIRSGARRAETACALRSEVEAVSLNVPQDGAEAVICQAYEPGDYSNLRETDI
T1 sequence (P43140 whole entry): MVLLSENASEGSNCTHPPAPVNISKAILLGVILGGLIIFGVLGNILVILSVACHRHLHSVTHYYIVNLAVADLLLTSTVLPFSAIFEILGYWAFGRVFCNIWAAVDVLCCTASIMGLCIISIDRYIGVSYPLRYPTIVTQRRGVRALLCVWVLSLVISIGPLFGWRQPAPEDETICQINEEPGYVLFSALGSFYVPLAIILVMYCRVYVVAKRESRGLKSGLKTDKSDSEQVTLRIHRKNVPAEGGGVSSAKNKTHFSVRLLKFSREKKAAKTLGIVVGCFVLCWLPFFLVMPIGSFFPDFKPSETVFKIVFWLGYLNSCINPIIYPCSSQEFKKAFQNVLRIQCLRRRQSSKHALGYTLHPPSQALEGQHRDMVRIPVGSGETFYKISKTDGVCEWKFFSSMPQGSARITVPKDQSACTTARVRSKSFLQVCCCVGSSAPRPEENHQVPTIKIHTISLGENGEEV
How it was run: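 Alpha-1 binding used rat cerebral cortical membranes with [3H]prazosin 0.5 nM, with phentolamine defining nonspecific binding. Ki values are means of two to four independent experiments, each with at least six concentrations in duplicate.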

Rattus norvegicus [2] = species on record: Rattus norvegicus; test: Selectivity ratio of Ki for adrenergic alpha-1 receptor in rat cerebral cortical membranes to Ki for rat recombinant dopamine D3 receptor; assay type: cell membranes; conditions: Membrane
[3] = Metabolic stability in rat liver microsomes at 2.5 uM measured up to 20 mins; assay type: ADME, Microsome; conditions: read-out: Stability
How it was run: (§1)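 Compound incubated for up to 20 min with human or rat liver microsomes. Substrate consumption was followed over time; the plot was linear and was analysed by linear regression.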

[4] = Metabolic stability in human liver microsomes at 2.5 uM measured up to 20 mins; assay type: ADME, Microsome; conditions: read-out: Stability; how it was run: as §1
Mus musculus = test: Antipsychotic activity in po dosed CD1 mouse assessed as reduction of apomorphine-induced climbing behaviour administered 1 hr before apomorphine challenge measured after 10 to 16 mins; assay type: functional
D(1A) dopamine receptor = D(1A) dopamine receptor (Rattus norvegicus, UniProt P18901); test: Binding affinity to rat dopamine D1 receptor
[5] = Binding affinity to human dopamine D4.2 receptor
D(1B) dopamine receptor = D(1B) dopamine receptor (Homo sapiens, UniProt P21918); test: Binding affinity to human dopamine D5 receptor
[6] = Apparent terminal half life in iv or po dosed rat; assay type: ADME, organism-based; conditions: in vivo, read-out: betat1/2(app) (converted)
[7] = Ratio of drug level in brain to plasma in iv or po dosed rat; assay type: ADME, organism-based; conditions: read-out: BPR
[8] = Oral bioavailability in rat; assay type: ADME, organism-based; conditions: in vivo
[9] = Tmax in rat brain; assay type: ADME, tissue-based
[10] = Cmax in rat; assay type: ADME, organism-based; conditions: in vivo
Rattus norvegicus [11] = test: Induction of catalepsy in po dosed rat; assay type: organism-based; conditions: in vivo

D(2) dopamine receptor, sequence (P61169 whole entry): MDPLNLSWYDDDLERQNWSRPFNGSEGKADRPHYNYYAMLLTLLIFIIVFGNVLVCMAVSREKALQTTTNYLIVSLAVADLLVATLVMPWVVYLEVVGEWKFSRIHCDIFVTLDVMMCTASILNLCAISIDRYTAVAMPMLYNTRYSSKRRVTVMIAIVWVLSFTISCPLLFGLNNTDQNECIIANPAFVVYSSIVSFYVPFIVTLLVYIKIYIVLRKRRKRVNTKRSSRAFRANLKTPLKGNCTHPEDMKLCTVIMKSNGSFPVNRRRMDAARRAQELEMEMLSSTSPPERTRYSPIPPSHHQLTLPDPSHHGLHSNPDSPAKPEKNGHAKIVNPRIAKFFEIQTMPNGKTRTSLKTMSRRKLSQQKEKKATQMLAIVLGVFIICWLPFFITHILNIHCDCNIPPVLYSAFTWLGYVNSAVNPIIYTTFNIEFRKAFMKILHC
D(3) dopamine receptor, sequence (P19020 whole entry): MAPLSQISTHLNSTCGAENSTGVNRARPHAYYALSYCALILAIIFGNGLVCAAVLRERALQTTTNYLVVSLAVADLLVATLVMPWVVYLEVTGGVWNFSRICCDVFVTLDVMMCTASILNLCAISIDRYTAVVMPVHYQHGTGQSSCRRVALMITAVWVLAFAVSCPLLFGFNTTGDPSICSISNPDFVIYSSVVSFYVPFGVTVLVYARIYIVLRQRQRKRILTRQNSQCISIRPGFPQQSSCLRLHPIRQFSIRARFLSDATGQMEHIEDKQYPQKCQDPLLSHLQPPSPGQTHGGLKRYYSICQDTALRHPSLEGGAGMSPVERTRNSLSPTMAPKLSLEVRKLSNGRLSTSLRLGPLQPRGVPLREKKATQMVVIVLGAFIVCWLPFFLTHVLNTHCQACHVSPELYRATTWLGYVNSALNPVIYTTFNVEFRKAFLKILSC
D(1A) dopamine receptor, sequence (P18901 whole entry): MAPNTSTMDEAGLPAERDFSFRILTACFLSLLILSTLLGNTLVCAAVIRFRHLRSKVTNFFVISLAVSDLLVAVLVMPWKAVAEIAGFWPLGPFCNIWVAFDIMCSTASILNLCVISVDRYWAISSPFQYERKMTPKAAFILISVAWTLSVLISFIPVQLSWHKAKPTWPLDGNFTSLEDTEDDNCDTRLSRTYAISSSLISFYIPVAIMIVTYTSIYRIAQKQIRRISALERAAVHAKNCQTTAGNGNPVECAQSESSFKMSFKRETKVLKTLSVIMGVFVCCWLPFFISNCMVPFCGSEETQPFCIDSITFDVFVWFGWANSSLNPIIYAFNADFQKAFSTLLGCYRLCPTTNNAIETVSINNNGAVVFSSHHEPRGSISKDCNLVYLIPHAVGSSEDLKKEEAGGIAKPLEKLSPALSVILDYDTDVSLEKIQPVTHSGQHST
D(1B) dopamine receptor, sequence (P21918 whole entry): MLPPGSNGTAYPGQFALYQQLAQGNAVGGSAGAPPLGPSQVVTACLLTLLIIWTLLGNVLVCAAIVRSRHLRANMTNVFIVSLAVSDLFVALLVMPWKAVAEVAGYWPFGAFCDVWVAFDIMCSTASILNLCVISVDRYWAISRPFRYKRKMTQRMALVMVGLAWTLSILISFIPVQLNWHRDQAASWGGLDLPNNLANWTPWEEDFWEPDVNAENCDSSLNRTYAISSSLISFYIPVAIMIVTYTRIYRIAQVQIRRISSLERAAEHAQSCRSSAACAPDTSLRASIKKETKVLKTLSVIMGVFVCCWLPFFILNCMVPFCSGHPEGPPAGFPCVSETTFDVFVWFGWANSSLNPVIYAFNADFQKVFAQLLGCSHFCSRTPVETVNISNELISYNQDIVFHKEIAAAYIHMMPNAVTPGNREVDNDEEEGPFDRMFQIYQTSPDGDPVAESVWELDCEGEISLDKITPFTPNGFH

SMILES	pKi (D(3) dopamine receptor)	pKi (D(2) dopamine receptor)	Ki [1] [nM]	Ratio Ki (Rattus norvegicus [2])	pIC50 (D(3) dopamine receptor)	pIC50 (D(2) dopamine receptor)	ED50 (Mus musculus) [mg/kg]	also measured
CN(C)C(=O)N[C@H]1CC[C@H](CCN2CCN(c3cc(Cl)ccc3Cl)CC2)CC1	9.18	8.09	34.9	52.8	–	–	–	–
CN(C)C(=O)N[C@H]1CC[C@H](CCN2CCN(c3cc(Cl)cc(Cl)c3)CC2)CC1	–	–	–	–	–	–	–	remaining at 20 min, 2.5 µM [3]: 73%; remaining at 20 min, 2.5 µM [4]: 58%
CCOC(=O)N[C@H]1CC[C@H](CCN2CCN(Cc3cccc(C(F)(F)F)c3)CC2)CC1	–	–	–	–	8.29	7.60	5.37	–
CC(=O)N[C@H]1CC[C@H](CCN2CCN(c3cc(C#N)cc(C(F)(F)F)c3)CC2)CC1	–	–	–	–	8.72	6.84	1.54	–
CC(=O)N[C@H]1CC[C@H](CCN2CCN(c3cccc(Cl)c3Cl)CC2)CC1	–	–	–	–	9.54	8.64	0.17	–
CCNC(=O)N[C@H]1CC[C@H](CCN2CCN(c3cccc(Cl)c3Cl)CC2)CC1	–	–	–	–	9.47	7.77	0.38	–
CN(C)C(=O)N[C@H]1CC[C@H](CCN2CCN(c3cccc(Cl)c3Cl)CC2)CC1.Cl [CARIPRAZINE HYDROCHLORIDE]	–	–	214	–	–	[…]	–	remaining at 20 min, 2.5 µM [3]: 93%; remaining at 20 min, 2.5 µM [4]: 96%; pIC50 (D(1A) dopamine receptor): < 6.00; pIC50 [5]: < 6.00; pIC50 (D(1B) dopamine receptor): < 6.00; half-life [6]: 2 h; Kp [7]: 7.6; bioavailability [8]: 52%; Tmax [9]: 0.5 h; Cmax [10]: 91 ng/mL; MED (Rattus norvegicus [11]): > 85 mg/kg
CN(C)C(=O)N[C@H]1CC[C@H](CCN2CCN(c3ccc(Cl)c(Cl)c3)CC2)CC1	8.48	6.96	29.6	8.9	–	–	–	–
CS(=O)(=O)N[C@H]1CC[C@H](CCN2CCN(Cc3cccc(C(F)(F)F)c3)CC2)CC1	–	–	–	–	7.96	6.80	1.34	–
CN(C)C(=O)N[C@H]1CC[C@H](CCN2CCN(c3ccc(Cl)cc3Cl)CC2)CC1	8.27	6.97	156	28.9	–	–	–	–
